# Test results from article PMC9064899 (The FEBS journal, 2021).
# Residue numbers refer to the chain shown, from its start.
# Tests used:
# [1] = target: T1, UBIAD1 D240A (Homo sapiens, UniProt Q9Y5Z9, D240A); test: Cell-based UBIAD1 functional assay
# T1 sequence (Q9Y5Z9 1-338 D240A): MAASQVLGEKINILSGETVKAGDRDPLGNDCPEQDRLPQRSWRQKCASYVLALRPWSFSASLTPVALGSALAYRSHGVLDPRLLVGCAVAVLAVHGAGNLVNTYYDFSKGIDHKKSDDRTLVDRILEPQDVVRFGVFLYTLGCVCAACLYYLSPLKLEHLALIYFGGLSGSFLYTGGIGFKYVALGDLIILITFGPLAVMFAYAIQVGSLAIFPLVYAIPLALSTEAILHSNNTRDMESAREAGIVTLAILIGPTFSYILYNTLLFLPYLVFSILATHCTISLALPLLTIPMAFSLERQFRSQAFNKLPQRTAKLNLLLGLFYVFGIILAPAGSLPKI
# Summary of the method: (§1)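 Wild-type or mutant human UBIAD1 in pCI-neo was transiently transfected into Ubiad1-knockout FIXgla-PC/HEK293 cells (DMEM/F12, 10% FBS). […] After 24 h, carboxylated FIXgla-PC in the medium was measured by ELISA. Activity was normalized to wild type (100%), and EC50 came from a curve fit. Mean ± SD, n=3 independent experiments.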
# [2] = target: T2, UBIAD1 N102S (Homo sapiens, UniProt Q9Y5Z9, N102S); test: Cell-based UBIAD1 functional assay
# T2 sequence (Q9Y5Z9 1-338 N102S): T1 sequence (Q9Y5Z9 1-338 D240A) with N102S, A240D
# Summary of the method: as §1
structure (smiles),measurement,setting,value
"CC1=CC(=O)c2ccccc2C1=O [vitamin K3, menadione]",EC50,[1],64 ± 10.5 nM
same,Vitamin K-dependent carboxylation Activity ± SD,"[1]; D240A, 1 μM vitamin K3",85.6 ± 1.4%
same,EC50,[2],3.9 ± 0.3 nM
same,Vitamin K-dependent carboxylation Activity ± SD,"[2]; N102S, 1 μM vitamin K3",98.2 ± 3%
